Results reported in ChEMBL document CHEMBL4190234, “Design, synthesis and anticancer activity of new monastrol analogues bearing 1,3,4-oxadiazole moiety” (Eur J Med Chem, 2017).

What was measured:
MOLT-4 [1] = assay: Growth inhibition of human MOLT4 cells incubated for 24 hrs by MTT assay; format: functional, cell-based; details: MOLT-4, 24 h
HL-60(TB) [2] = assay: Growth inhibition of human HL-60(TB) cells incubated for 24 hrs by MTT assay; format: functional, cell-based; details: HL-60, 24 h
Summary of the method: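 Cells at 1.2-1.8×10^4 cells/ml in DMEM with 10% FBS, 10 µg/ml insulin and 1% penicillin/streptomycin, plated overnight at 37°C. Serial 10-fold dilutions added to 0.01–100 µM final, medium as negative control, 24 h. MTT (5 mg/ml) added for 4 h, formazan dissolved in acid-isopropanol, A490 read. Eight separate experiments; percent viable cells used to derive IC50.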

HL-60(TB) [3] = assay: Induction of apoptosis in human HL-60(TB) cells assessed as early apoptotic cells at 0.294 uM after 24 hrs by Annexin V-FITC/propidium iodide staining based flow cytometry (reference value: 0.84%); format: functional
HL-60(TB) [4] = assay: Induction of apoptosis in human HL-60(TB) cells assessed as late apoptotic cells at 0.294 uM after 24 hrs by Annexin V-FITC/propidium iodide staining based flow cytometry (reference value: 0.39%); format: functional
MOLT-4 [5] = assay: Cell cycle arrest in human MOLT4 cells assessed as accumulation of apoptotic cells in pre-G phase at 0.43 uM after 24 hrs by propidium iodide staining based flow cytometry (reference value: 0.88%); format: functional
Summary of the method: (§1)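 MOLT-4 cells (1×10^6) exposed 24 h to 0.160 or 0.430 μM test agent, DMSO (0.002%) control; trypsinized, washed in ice-cold PBS, fixed in ice-cold 70% ethanol ≥2 h at 4°C, washed, stained with propidium iodide DNA kit; cell cycle distribution (pre-G, G0/G1, S, G2/M) by flow cytometry.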

HL-60(TB) [6] = assay: Cell cycle arrest in human HL-60(TB) cells assessed as accumulation of apoptotic cells in pre-G phase at 0.294 uM after 24 hrs by propidium iodide staining based flow cytometry (reference value: 1.44%); format: functional
MOLT-4 [7] = assay: Induction of apoptosis in human MOLT4 cells assessed as live cells at 0.43 uM after 24 hrs by Annexin V-FITC/propidium iodide staining based flow cytometry (reference value: 99.12%); format: functional
MOLT-4 [8] = assay: Cell cycle arrest in human MOLT4 cells assessed as accumulation at G0/G1 phase at 0.43 uM after 24 hrs by propidium iodide staining based flow cytometry (reference value: 74.22%); format: functional; summary of the method: as §1
HL-60(TB) [9] = assay: Induction of apoptosis in human HL-60(TB) cells assessed as live cells at 0.294 uM after 24 hrs by Annexin V-FITC/propidium iodide staining based flow cytometry (reference value: 98.57%); format: functional
MOLT-4 [10] = assay: Cell cycle arrest in human MOLT4 cells assessed as accumulation at S phase at 0.43 uM after 24 hrs by propidium iodide staining based flow cytometry (reference value: 20.55%); format: functional; summary of the method: as §1
HL-60(TB) [11] = assay: Cell cycle arrest in human HL-60(TB) cells assessed as accumulation at G0/G1 phase at 0.294 uM after 24 hrs by propidium iodide staining based flow cytometry (reference value: 68.43%); format: functional
MOLT-4 [12] = assay: Induction of apoptosis in human MOLT4 cells assessed as late apoptotic cells at 0.43 uM after 24 hrs by Annexin V-FITC/propidium iodide staining based flow cytometry (reference value: 0.24%); format: functional
HL-60(TB) [13] = assay: Cell cycle arrest in human HL-60(TB) cells assessed as accumulation at G2/M phase at 0.294 uM after 24 hrs by propidium iodide staining based flow cytometry (reference value: 7.29%); format: functional
MOLT-4 [14] = assay: Cell cycle arrest in human MOLT4 cells assessed as accumulation at G2/M phase at 0.43 uM after 24 hrs by propidium iodide staining based flow cytometry (reference value: 4.35%); format: functional; summary of the method: as §1
HL-60(TB) [15] = assay: Induction of apoptosis in human HL-60(TB) cells assessed as increase in apoptotic cells at 0.294 uM after 24 hrs by Annexin V-FITC/propidium iodide staining based flow cytometry relative to control; format: functional
MOLT-4 [16] = assay: Induction of apoptosis in human MOLT4 cells assessed as increase in apoptotic cells at 0.43 uM after 24 hrs by Annexin V-FITC/propidium iodide staining based flow cytometry relative to control; format: functional
HL-60(TB) [17] = assay: Induction of apoptosis in human HL-60(TB) cells assessed as necrotic cells at 0.294 uM after 24 hrs by Annexin V-FITC/propidium iodide staining based flow cytometry (reference value: 0.2%); format: functional
MOLT-4 [18] = assay: Induction of apoptosis in human MOLT4 cells assessed as necrotic cells at 0.43 uM after 24 hrs by Annexin V-FITC/propidium iodide staining based flow cytometry (reference value: 0.11%); format: functional
MOLT-4 [19] = assay: Induction of apoptosis in human MOLT4 cells assessed as early apoptotic cells at 0.43 uM after 24 hrs by Annexin V-FITC/propidium iodide staining based flow cytometry (reference value: 0.53%); format: functional
HL-60(TB) [20] = assay: Cell cycle arrest in human HL-60(TB) cells assessed as accumulation at S phase at 0.294 uM after 24 hrs by propidium iodide staining based flow cytometry (reference value: 22.84%); format: functional

Q: How did the IC50 (MOLT-4 [1]) turn out when `CCOC(=O)C1=C(C)NC(SCc2nnc(-c3ccccc3)o2)=NC1c1ccc(Cl)cc1` (stereo unspecified) was run?
A: 344 µM

Q: What about the IC50 (HL-60(TB) [2]) of the same compound?
A: 74.4 µM

Q: How did the Activity (HL-60(TB) [3]) turn out when `CCOC(=O)C1=C(C)NC(=S)NC1c1cccc(O)c1` (stereo unspecified) [MONASTROL] was run?
A: 3.07%

Q: What about the Activity (HL-60(TB) [4]) of the same compound?
A: 3.19%

Q: And the Activity (MOLT-4 [5])?
A: 8.63%

Q: What about the Activity (HL-60(TB) [6]) of the same compound?
A: 6.89%

Q: What about the Activity (MOLT-4 [7]) of the same compound?
A: 89.2%

Q: What about the Activity (MOLT-4 [8]) of the same compound?
A: 55.72%

Q: What about the Activity (HL-60(TB) [9]) of the same compound?
A: 90.89%

Q: And the Activity (MOLT-4 [10])?
A: 21.73%

Q: What about the Activity (HL-60(TB) [11]) of the same compound?
A: 61.23%

Q: And the Activity (MOLT-4 [12])?
A: 4.21%

Q: What about the Activity (HL-60(TB) [13]) of the same compound?
A: 9.98%

Q: And the Activity (MOLT-4 [14])?
A: 13.92%

Q: And the “fold change (FC)” value (HL-60(TB) [15])?
A: 5.1

Q: And the IC50 (MOLT-4 [1])?
A: 0.215 µM

Q: And the “fold change (FC)” value (MOLT-4 [16])?
A: 10

Q: And the Activity (HL-60(TB) [17])?
A: 0.63%

Q: What about the Activity (MOLT-4 [18]) of the same compound?
A: 1.03%

Q: And the IC50 (HL-60(TB) [2])?
A: 0.147 µM

Q: What about the Activity (MOLT-4 [19]) of the same compound?
A: 3.39%

Q: What about the Activity (HL-60(TB) [20]) of the same compound?
A: 21.9%

Q: Which results are given for `CCOC(=O)C1=C(C)NC(SCc2nnc(-c3ccc(Cl)cc3)o2)=NC1c1ccccc1Cl` (stereo unspecified)?
A: IC50 (MOLT-4 [1]): 255 µM; IC50 (HL-60(TB) [2]): 193 µM

Q: `CCOC(=O)C1=C(C)NC(SCc2nnc(-c3ccc(C)cc3)o2)=NC1c1ccc(Cl)cc1` (stereo unspecified) was tested. Which IC50 (MOLT-4 [1]) did it give?
A: 538 µM

Q: What about the IC50 (HL-60(TB) [2]) of the same compound?
A: 220 µM
